From ChEMBL document CHEMBL1157406, “Cytotoxic metabolites from the fungal endophyte Alternaria sp. and their subsequent detection in its host plant Polygonum senegalense” (J Nat Prod, 2008) come the findings set out here.

Assay [1] addresses Hepatocyte growth factor receptor (Homo sapiens, UniProt P08581). Nature of the assay: Inhibition of recombinant MET.
The target in assay [2] is Insulin-like growth factor 1 receptor (Homo sapiens, UniProt P08069). As to the kind of experiment: Inhibition of recombinant IGF1R. A digest of the protocol:
(§1)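 Purified recombinant kinase, 50 µL reaction. 1 µM [γ-33P]-ATP with substrate; compound added in 10% DMSO. Tested over several concentrations; IC50 in g/mL.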

In assay [3] the target is T1, Receptor-type tyrosine-protein kinase FLT3 (Homo sapiens, UniProt P36888).
T1 sequence (P36888 whole entry): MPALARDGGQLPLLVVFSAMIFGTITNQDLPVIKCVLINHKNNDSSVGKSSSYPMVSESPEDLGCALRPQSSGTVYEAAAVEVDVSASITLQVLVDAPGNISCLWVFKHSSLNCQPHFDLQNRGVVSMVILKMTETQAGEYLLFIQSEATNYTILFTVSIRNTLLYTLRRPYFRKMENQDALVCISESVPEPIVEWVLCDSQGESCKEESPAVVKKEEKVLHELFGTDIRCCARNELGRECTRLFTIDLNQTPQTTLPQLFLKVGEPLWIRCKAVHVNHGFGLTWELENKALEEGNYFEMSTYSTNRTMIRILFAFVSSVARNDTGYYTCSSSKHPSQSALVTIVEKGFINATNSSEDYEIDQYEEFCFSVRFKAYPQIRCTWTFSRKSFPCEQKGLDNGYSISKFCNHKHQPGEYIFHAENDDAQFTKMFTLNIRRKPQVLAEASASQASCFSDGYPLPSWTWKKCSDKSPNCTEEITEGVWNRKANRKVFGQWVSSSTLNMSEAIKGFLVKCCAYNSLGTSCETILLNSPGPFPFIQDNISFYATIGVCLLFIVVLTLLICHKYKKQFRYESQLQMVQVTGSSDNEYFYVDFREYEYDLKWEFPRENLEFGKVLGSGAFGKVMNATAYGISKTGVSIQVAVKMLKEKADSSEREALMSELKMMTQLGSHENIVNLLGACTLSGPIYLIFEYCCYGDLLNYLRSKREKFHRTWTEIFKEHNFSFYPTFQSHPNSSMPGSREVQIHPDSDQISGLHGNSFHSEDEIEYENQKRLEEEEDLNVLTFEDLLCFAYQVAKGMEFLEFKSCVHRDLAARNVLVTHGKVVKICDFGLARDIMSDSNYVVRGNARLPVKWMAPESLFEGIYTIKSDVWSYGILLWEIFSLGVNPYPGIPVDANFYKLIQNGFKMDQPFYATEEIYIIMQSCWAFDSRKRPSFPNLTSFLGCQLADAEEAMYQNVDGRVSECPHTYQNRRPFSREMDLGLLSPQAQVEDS
As to the kind of experiment: Inhibition of recombinant FLT3. In a few lines: as §1

In the next assay the target is T2, Aurora kinase A (Homo sapiens, UniProt O14965).
T2 sequence (O14965 whole entry): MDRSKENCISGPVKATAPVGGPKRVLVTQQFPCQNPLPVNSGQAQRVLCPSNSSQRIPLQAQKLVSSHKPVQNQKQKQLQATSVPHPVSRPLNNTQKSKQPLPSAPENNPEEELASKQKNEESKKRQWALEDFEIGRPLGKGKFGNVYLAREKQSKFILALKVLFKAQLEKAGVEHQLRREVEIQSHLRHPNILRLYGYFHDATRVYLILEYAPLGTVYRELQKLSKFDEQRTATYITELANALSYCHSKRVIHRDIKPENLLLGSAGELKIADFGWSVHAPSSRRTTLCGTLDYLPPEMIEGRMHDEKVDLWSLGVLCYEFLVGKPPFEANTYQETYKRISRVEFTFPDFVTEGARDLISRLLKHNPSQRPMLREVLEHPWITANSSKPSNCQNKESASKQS
As to the kind of experiment: Inhibition of recombinant Aurora A. A digest of the protocol:
as §1

A further assay addresses Angiopoietin-1 receptor (Homo sapiens, UniProt Q02763). As to the kind of experiment: Inhibition of recombinant TIE2. A digest of the protocol: as §1
For assay [4], the target named is T3, NUAK family SNF1-like kinase 1 (Homo sapiens, UniProt O60285).
T3 sequence (O60285 whole entry): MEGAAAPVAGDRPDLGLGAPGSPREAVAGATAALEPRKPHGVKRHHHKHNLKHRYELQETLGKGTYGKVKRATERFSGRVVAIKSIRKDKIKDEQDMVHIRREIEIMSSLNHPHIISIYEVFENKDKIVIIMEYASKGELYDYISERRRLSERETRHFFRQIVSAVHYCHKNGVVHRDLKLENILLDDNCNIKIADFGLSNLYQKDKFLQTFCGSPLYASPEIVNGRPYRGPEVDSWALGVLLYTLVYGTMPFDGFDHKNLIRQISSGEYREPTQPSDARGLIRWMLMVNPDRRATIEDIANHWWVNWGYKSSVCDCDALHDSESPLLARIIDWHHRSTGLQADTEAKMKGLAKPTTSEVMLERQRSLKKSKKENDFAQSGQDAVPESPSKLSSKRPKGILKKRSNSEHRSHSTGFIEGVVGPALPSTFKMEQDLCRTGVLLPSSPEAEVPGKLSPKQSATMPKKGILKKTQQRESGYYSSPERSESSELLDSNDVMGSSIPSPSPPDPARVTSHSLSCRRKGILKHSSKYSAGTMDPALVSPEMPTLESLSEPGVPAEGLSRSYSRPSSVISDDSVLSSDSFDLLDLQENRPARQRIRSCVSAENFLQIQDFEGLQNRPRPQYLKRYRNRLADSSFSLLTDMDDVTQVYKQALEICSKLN
Nature of the assay: Inhibition of recombinant ARK5.

For assay [5], the target named is Vascular endothelial growth factor receptor 3 (Homo sapiens, UniProt P35916). As to the kind of experiment: Inhibition of recombinant VEGFR3. In a few lines:
as §1

Assay [6] deals with Receptor tyrosine-protein kinase erbB-2 (Homo sapiens, UniProt P04626). As to the kind of experiment: Inhibition of recombinant ERBB2. A digest of the protocol: as §1
Assay [7] concerns the target RAC-alpha serine/threonine-protein kinase (Homo sapiens, UniProt P31749). Nature of the assay: Inhibition of recombinant AKT1. A digest of the protocol:
as §1

Structures are written as SMILES. Some results are limits rather than exact numbers.

Sequence of Angiopoietin-1 receptor (Q02763 whole entry): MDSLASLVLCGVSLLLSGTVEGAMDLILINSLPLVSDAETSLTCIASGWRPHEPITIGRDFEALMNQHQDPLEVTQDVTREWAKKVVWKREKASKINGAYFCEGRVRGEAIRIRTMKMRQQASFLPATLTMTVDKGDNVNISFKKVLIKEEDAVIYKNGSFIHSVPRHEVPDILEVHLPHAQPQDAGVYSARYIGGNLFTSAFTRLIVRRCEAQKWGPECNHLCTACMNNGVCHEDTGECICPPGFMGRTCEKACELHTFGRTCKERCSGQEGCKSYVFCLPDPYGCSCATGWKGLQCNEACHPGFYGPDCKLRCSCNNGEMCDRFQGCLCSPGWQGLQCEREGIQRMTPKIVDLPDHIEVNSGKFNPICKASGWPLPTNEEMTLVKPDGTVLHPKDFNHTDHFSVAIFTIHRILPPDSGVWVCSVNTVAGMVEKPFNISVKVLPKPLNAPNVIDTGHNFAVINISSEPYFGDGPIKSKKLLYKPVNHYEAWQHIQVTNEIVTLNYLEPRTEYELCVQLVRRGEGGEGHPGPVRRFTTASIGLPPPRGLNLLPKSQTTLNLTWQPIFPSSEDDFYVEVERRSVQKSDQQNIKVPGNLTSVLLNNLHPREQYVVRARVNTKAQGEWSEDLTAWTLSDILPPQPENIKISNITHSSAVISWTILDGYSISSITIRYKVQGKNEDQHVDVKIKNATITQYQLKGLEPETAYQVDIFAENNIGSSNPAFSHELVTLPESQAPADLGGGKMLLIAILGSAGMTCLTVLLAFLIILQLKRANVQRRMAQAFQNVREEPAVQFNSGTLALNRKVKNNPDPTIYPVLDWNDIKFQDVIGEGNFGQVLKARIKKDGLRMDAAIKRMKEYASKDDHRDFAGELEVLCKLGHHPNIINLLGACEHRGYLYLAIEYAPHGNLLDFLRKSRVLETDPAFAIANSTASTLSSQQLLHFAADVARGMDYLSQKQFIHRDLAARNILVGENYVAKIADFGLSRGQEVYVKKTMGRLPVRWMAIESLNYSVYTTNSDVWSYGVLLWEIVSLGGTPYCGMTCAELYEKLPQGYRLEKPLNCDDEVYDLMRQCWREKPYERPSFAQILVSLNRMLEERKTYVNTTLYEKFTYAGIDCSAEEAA
Sequence of RAC-alpha serine/threonine-protein kinase (P31749 whole entry): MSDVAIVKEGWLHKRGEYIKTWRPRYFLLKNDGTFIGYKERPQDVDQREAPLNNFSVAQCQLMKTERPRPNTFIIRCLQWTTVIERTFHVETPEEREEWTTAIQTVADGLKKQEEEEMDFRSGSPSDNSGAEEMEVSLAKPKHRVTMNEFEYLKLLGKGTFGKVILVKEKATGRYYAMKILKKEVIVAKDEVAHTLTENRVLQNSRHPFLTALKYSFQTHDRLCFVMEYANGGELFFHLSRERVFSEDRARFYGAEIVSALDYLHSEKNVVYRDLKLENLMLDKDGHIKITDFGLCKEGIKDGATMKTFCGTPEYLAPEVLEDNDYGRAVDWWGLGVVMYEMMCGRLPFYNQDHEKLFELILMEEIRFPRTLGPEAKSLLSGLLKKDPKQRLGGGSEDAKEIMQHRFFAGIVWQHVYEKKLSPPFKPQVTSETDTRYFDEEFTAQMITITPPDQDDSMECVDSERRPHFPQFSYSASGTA
Sequence of Hepatocyte growth factor receptor (P08581 whole entry): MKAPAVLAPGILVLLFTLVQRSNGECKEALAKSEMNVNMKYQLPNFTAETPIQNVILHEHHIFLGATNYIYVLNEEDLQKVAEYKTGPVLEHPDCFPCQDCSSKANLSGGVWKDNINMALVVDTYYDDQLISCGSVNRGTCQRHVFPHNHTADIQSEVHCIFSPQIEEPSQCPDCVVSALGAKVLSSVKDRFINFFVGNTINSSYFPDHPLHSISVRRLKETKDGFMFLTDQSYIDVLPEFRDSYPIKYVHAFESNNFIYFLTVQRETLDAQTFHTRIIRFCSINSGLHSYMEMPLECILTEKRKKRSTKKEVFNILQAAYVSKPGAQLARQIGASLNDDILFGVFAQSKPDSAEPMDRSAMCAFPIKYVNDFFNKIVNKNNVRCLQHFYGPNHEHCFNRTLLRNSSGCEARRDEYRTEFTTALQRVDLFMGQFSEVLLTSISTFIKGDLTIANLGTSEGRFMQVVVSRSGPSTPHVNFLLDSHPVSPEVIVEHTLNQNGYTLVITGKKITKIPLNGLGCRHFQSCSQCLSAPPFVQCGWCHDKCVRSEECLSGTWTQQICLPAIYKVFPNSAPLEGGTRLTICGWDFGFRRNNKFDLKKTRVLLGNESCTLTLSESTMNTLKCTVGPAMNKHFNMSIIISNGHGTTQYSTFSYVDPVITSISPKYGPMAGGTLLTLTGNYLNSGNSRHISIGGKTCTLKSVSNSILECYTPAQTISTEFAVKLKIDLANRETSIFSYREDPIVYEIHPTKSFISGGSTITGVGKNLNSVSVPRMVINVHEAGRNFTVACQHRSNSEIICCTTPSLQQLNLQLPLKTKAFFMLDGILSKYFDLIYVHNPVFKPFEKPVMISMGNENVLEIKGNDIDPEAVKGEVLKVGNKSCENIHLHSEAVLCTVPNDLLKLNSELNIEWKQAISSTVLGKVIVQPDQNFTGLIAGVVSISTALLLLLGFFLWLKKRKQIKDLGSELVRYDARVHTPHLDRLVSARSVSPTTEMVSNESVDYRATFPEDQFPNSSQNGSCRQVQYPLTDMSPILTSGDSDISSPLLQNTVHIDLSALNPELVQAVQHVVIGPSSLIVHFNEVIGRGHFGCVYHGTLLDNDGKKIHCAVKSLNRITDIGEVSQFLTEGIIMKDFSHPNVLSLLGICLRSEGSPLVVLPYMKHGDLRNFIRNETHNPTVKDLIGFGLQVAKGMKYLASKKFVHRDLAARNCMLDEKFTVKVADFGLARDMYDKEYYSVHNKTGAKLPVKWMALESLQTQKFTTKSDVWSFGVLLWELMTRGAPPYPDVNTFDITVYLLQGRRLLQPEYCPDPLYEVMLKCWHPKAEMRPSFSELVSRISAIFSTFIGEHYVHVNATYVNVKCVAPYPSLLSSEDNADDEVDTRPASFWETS
Sequence of Vascular endothelial growth factor receptor 3 (P35916 whole entry): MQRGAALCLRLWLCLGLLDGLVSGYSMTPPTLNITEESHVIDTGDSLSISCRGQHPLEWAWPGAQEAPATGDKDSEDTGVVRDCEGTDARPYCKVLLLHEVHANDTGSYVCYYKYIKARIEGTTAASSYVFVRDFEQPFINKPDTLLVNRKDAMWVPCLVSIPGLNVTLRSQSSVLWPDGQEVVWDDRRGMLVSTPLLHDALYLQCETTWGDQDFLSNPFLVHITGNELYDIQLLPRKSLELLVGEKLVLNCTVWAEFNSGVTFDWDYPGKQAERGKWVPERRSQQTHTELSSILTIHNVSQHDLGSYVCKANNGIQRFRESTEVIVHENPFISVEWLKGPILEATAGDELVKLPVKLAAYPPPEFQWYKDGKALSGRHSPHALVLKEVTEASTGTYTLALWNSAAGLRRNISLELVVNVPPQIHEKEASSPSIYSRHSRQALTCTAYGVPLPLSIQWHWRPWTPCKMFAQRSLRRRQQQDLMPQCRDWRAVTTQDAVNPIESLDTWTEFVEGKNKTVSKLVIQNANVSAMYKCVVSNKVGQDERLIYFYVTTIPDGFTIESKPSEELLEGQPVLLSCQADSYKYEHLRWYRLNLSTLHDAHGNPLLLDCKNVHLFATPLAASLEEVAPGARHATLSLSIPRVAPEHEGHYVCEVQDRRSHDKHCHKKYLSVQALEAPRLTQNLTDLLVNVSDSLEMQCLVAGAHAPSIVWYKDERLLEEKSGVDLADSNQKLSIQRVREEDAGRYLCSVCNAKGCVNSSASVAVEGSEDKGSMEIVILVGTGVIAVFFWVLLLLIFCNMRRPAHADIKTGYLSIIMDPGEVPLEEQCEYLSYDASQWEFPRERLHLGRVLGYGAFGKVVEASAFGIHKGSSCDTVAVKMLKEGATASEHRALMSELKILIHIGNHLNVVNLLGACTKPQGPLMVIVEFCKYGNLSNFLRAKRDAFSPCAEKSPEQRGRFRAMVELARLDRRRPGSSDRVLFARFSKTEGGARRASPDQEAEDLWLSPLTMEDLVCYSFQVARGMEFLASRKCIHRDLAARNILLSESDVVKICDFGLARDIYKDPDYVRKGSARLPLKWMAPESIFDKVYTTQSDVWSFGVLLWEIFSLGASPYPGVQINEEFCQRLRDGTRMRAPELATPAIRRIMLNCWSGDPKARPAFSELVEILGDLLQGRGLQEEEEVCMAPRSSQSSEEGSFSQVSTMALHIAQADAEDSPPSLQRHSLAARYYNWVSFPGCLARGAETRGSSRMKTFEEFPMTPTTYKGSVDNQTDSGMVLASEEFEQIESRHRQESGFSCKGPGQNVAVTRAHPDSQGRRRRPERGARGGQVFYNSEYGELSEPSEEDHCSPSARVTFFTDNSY

Consider `Cc1cc(O)cc2oc(=O)c3c(O)cc(OS(=O)(=O)O)cc3c12`, for which the IC50 in [1] (read-out: IC50 (converted)) was 22.5 µM; in assay [2] (read-out: IC50 (converted)), 14.5 µM; in assay [3], 3.3 ×10⁻⁷ g/ml; at Aurora kinase A, 3.9 ×10⁻⁷ g/ml; on Angiopoietin-1 receptor (read-out: IC50 (converted)) it was 20.1 µM; in assay [4] it was 7.5 ×10⁻⁷ g/ml. Also, the IC50 in [5] (read-out: IC50 (converted)) was 5.03 µM; in [6] (read-out: IC50 (converted)) it was 24.8 µM; in assay [7], more than 1 ×10⁻⁵ g/ml.
Turning to `COc1cc(O)c2c(=O)oc3cc(O)cc(C)c3c2c1`, the IC50 is 6.24 µM in assay [2] (read-out: IC50 (converted)); 3.67 µM in assay [3] (read-out: IC50 (converted)); 18.4 µM at Aurora kinase A (read-out: IC50 (converted)); 12.9 µM at Angiopoietin-1 receptor (read-out: IC50 (converted)); 14.7 µM in assay [4] (read-out: IC50 (converted)); 9.6 ×10⁻⁷ g/ml in assay [5]. Besides, the IC50 was 16.5 µM in assay [6] (read-out: IC50 (converted)) and 29 µM in assay [7] (read-out: IC50 (converted)).
As for `Cc1cc(O)c(O)cc1-c1cc(O)cc(O)c1C(=O)O`, the IC50 in assay [1] (read-out: IC50 (converted)) was 9.05 µM; in [2] (read-out: IC50 (converted)), 8.69 µM; in [3] (read-out: IC50 (converted)) it was 6.52 µM; on Aurora kinase A (read-out: IC50 (converted)), 9.77 µM; at Angiopoietin-1 receptor (read-out: IC50 (converted)) it was 13.8 µM; in [4] (read-out: IC50 (converted)), 9.41 µM. The IC50 was 24.6 µM in [5] (read-out: IC50 (converted)), more than 1 ×10⁻⁵ g/ml in assay [6] and more than 1 ×10⁻⁵ g/ml in [7].
Take `COc1cc(O)c2c(=O)oc3c(O)c(O)cc(C)c3c2c1`: the IC50 in assay [1] (read-out: IC50 (converted)) was 5.9 µM; in assay [2] it was 9.1 ×10⁻⁷ g/ml; in assay [3], 5.3 ×10⁻⁷ g/ml; at Aurora kinase A (read-out: IC50 (converted)) it was 5.2 µM; on Angiopoietin-1 receptor (read-out: IC50 (converted)), 4.86 µM; in assay [4], 3.5 ×10⁻⁷ g/ml. Besides, the figures for the IC50 in assay [5], in assay [6] (read-out: IC50 (converted)) and in [7] (read-out: IC50 (converted)) were 3.9 ×10⁻⁷ g/ml, 9.37 µM and 18.4 µM, respectively.
In the case of `COc1cc(O)c(C(=O)O)c(-c2cc(O)c(O)cc2C)c1` [ALTENUSIN], the IC50 was 14.8 µM in [1] (read-out: IC50 (converted)); 16.9 µM in [2] (read-out: IC50 (converted)); 5.51 µM in assay [3] (read-out: IC50 (converted)); 6.2 µM on Aurora kinase A (read-out: IC50 (converted)); 33.8 µM at Angiopoietin-1 receptor (read-out: IC50 (converted)); 22.7 µM in assay [4] (read-out: IC50 (converted)). Besides, the IC50 in [5], in [6] and in [7] was more than 1 ×10⁻⁵ g/ml each time.
In the case of `COc1cc(O)c2c(c1)-c1cc(O)c(O)cc1COC2=O` [ALTERLACTONE], the IC50 (in assay [1]; in assay [2]; in assay [3]; at Aurora kinase A; on Angiopoietin-1 receptor; in assay [4]) was more than 1 ×10⁻⁵ g/ml each time. The IC50 in assay [5], in assay [6] and in [7] was more than 1 ×10⁻⁵ g/ml each time.
On to `COc1cc(O)c(C(=O)O)c(C2=C(C)C[C@@H](O)C2=O)c1` [ALTERNARIENONIC ACID], for which the IC50 in assay [1] (read-out: IC50 (converted)) was 33.8 µM; in [2] (read-out: IC50 (converted)) it was 12.9 µM; in [3] (read-out: IC50 (converted)), 23.7 µM; at Aurora kinase A (read-out: IC50 (converted)), 15.8 µM; on Angiopoietin-1 receptor, more than 1 ×10⁻⁵ g/ml; in [4] (read-out: IC50 (converted)), 14.4 µM. The IC50 in assay [5] (read-out: IC50 (converted)) was 13.3 µM; in assay [6], more than 1 ×10⁻⁵ g/ml; in assay [7], more than 1 ×10⁻⁵ g/ml.
As for `Cc1cc(O)cc2oc(=O)c3c(O)cc(O)cc3c12` [ALTERNARIOL], the IC50 in assay [1] (read-out: IC50 (converted)) is 20.9 µM; in assay [2] (read-out: IC50 (converted)) it was 13.2 µM; in assay [3], 4.3 ×10⁻⁷ g/ml; at Aurora kinase A, 7.3 ×10⁻⁷ g/ml; at Angiopoietin-1 receptor (read-out: IC50 (converted)), 27.1 µM; in assay [4], 9.5 ×10⁻⁷ g/ml. For the same compound, the IC50 in assay [5] (read-out: IC50 (converted)) is 5.03 µM; in assay [6] (read-out: IC50 (converted)) it was 36.4 µM; in assay [7], more than 1 ×10⁻⁵ g/ml.
As to `O=C1C[C@H](O)[C@@H]2c3c(ccc(O)c31)-c1ccc(O)c3c1[C@@]2(O)CCC3=O` [ALTERTOXIN I], the IC50 is 19.9 µM in assay [1] (read-out: IC50 (converted)); 4.82 µM in assay [2] (read-out: IC50 (converted)); 6.6 ×10⁻⁷ g/ml in assay [3]; 4.82 µM on Aurora kinase A (read-out: IC50 (converted)); 25 µM on Angiopoietin-1 receptor (read-out: IC50 (converted)); 6.24 µM in assay [4] (read-out: IC50 (converted)). The results for the IC50 in assay [5] (read-out: IC50 (converted)), in [6] and in assay [7] were 7.95 µM, more than 1 ×10⁻⁵ g/ml and more than 1 ×10⁻⁵ g/ml, respectively.
For the compound `COc1cc(O)c2c(c1)C1(OC2=O)C(C)=CC(=O)C1O` (centres undefined) [TALAROFLAVONE], the IC50 (in [1]; in [2]; in assay [3]; at Aurora kinase A; at Angiopoietin-1 receptor; in assay [4]) was more than 1 ×10⁻⁵ g/ml in each case. Besides, the IC50 in [5], in [6] and in assay [7] was more than 1 ×10⁻⁵ g/ml each time.
